ChEMBL document CHEMBL3612047, “Synthesis, antiproliferative activity and possible mechanism of action of novel 2-acetamidobenzamides bearing the 2-phenoxy functionality” (Bioorg Med Chem, 2015)
pIC50: −log10 of the molar value.

Experiments:
K562 [1] = assay: Growth inhibition of human K562 cells at 10 uM incubated for 24 hrs by trypan blue dye exclusion assay; type: functional; settings: K562, 24 h, read-out: GI
In short: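 K562 cells in medium with 5% FBS at 37 °C, 5% CO₂. About 2 × 10⁵ cells/mL cultured 24 h, then compound added at 10 μM. After 24 h exposure, cells counted by hemocytometer and viability scored by trypan blue exclusion, reported as percent growth inhibition.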

K562 [2] = assay: Growth inhibition of human K562 cells incubated for 24 hrs by trypan blue dye exclusion assay; type: functional, cell-based; settings: K562, 24 h
In short: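 K562 cells, about 2 × 10⁵ cells/mL, precultured 24 h, then exposed 24 h to a range of compound concentrations. Viable cells counted by hemocytometer with trypan blue exclusion to derive IC₅₀.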

[3] = Cytotoxicity against human HuDe cells incubated for 72 hrs by MTT assay; type: cell-based
In short: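 HuDe primary culture from human epidermis, seeded at 2 × 10⁴ cells/mL. Test drugs at different concentrations, or 0.1% DMSO, added 24 h after seeding, with 72 h exposure. MTT (5 mg/mL in PBS) then applied for 3 h at 37 °C. Formazan solubilized with isopropanol/triton X-100/HCl and read at 570 nm with 690 nm blank.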

K562 [4] = assay: Selectivity index, ratio of IC50 for human HuDe cells to IC50 human K562 cells
In short: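 Index taken as the ratio of HuDe to K562 IC₅₀. For K562: about 2 × 10⁵ cells/mL, compounds added at graded concentrations, viable count by trypan blue exclusion with a hemocytometer after 24 h. For HuDe primary epidermal cells: 2 × 10⁴ cells/mL, drugs or 0.1% DMSO added 24 h after seeding, MTT read at 570 nm (690 nm blank) after 72 h.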

[5] = Growth inhibition of human NCI60 cells assessed as cell growth level at 10 uM by NCI standard protocol based method; type: functional; design: scale not given: the % may be the effect or the level left
In short: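 NCI 60-cell-line screen (leukemia, lung, colon, melanoma, renal, ovarian, brain, breast, prostate) run to the NCI standard protocol. Single high dose of 10⁻⁵ M, read as growth percent. Mean graph midpoint is the arithmetic mean over all lines tested.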

SMILES	inhibition of growth at 10 µM (K562 [1]) [%]	pIC50 (K562 [2])	pIC50 [3]	Ratio IC50 (K562 [4])	Activity [5] [%]
NC(=O)c1ccccc1NC(=O)COc1ccc(Cl)cc1Cl	< 10				
Cc1ccc(OCC(=O)Nc2ccc(Cl)cc2C(N)=O)cc1	24.1				
Cc1ccc(OCC(=O)Nc2ccc(C)cc2C(N)=O)cc1	30.3				
Cc1ccc(OCC(=O)Nc2ccc(I)cc2C(N)=O)cc1	49.8	5.00	3.45	35.57	
Cc1ccc(NC(=O)COc2ccc(Cl)cc2Cl)c(C(N)=O)c1	35.4				
COc1ccc(NC(=O)COc2ccc(C)cc2)c(C(N)=O)c1	48.1				
COc1ccc(NC(=O)COc2ccccc2C)c(C(N)=O)c1	40.1				
Cc1ccccc1OCC(=O)Nc1ccc(Cl)cc1C(N)=O	75.9	5.79	4.56	16.96	
NC(=O)c1cc(I)ccc1NC(=O)COc1ccc(Cl)cc1Cl	74.7	5.16	4.47	4.9	87.28
NC(=O)c1cccc(NC(=O)COc2ccccc2)c1	< 10				
Cc1ccc(OCC(=O)Nc2ccccc2C(N)=O)cc1	< 10				
COc1cc(NC(=O)COc2cccc(Cl)c2Cl)c(C(N)=O)cc1OC	17.7				
Cc1ccc(NC(=O)COc2ccccc2)c(C(N)=O)c1	72	5.33	4.00	21.13	
COc1cc2c(c(OC)c1OC)-c1ccc(OC)c(=O)cc1[C@@H](NC(C)=O)CC2 [COLCHICINE]	63.6				
Cc1ccc(NC(=O)COc2ccccc2C)c(C(N)=O)c1	45.6				
NC(=O)c1ccccc1NC(=O)COc1cccc(Cl)c1Cl	< 10				
NC(=O)c1ccccc1NC(=O)COc1ccccc1	57.4	5.05	3.28	58.76	
NC(=O)c1cc(Cl)ccc1NC(=O)COc1ccc(Cl)cc1Cl	18.8				
NC(=O)c1ccc(NC(=O)COc2ccccc2)cc1	23.7				
Cc1ccccc1OCC(=O)Nc1ccccc1C(N)=O	19.7				
Cc1ccc(NC(=O)COc2cccc(Cl)c2Cl)c(C(N)=O)c1	30.8				
